Assay results reported in ChEMBL document CHEMBL4706687, “Synthesis and Pharmacological Evaluation of Novel Non-nucleotide Purine Derivatives as P2X7 Antagonists for the Treatment of Neuroinflammation” (J Med Chem, 2021).
Calls of active or inactive are those of the source. No cut-off for these calls is given here.

Key:
Assay type in all cases: cell-based
[1] = target: T1, P2X purinoceptor 7 (Homo sapiens) (UniProt Q99572); experiment: (§1) Antagonist activity at human P2X7 receptor expressed in HEK293 cells assessed as reduction in benzoyl-ATP-induced intracellular Ca2+ level by Fura-2 dye based fluorescence assay; conditions: filed as antagonist
T1 sequence (whole entry): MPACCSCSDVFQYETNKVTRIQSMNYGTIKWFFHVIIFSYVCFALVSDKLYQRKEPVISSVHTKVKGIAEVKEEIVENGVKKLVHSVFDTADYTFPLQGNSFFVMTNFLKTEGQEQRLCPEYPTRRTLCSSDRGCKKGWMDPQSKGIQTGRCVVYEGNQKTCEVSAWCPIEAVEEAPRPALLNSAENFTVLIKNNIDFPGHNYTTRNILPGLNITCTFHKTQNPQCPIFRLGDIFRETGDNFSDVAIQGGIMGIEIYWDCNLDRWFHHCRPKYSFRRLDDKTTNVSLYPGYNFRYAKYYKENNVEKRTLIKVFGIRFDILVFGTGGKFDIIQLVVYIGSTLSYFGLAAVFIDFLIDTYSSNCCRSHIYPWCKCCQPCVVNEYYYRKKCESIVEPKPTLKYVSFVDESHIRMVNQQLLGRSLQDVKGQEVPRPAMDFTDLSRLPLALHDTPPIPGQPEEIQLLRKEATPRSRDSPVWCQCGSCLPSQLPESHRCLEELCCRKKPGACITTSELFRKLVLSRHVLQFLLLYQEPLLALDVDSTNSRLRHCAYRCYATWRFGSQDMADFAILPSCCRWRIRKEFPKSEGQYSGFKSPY
In short: (§2)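 hP2X7-HEK293 cells 24–48 h after seeding, loaded with Fura-2-AM 8 μM for 1 h, then washed in Mg²⁺-free Tyrode (2 mM CaCl₂, pH 7.4) for 15–30 min with compound present. Excitation 340/380 nm, emission 520 nm. Basal recording, then BzATP injected (100 μM final). [Ca²⁺]c from Grynkiewicz equation. Blockade as percent of BzATP peak in Tyrode-only wells; triplicates.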

P2X purinoceptor 7 = target: T2, P2X purinoceptor 7 (Homo sapiens, UniProt Q99572); experiment: as §1; in short: as §2
T2 sequence (Q99572 whole entry): T1 sequence (whole entry)

[2] = target: T1, P2X purinoceptor 7 (Homo sapiens); experiment: Antagonist activity at human P2X7 receptor expressed in Xenopus laevis oocytes assessed as reduction in ATP-induced channel currents at 100 uM by TEVC electrophysiology assay relative to control; conditions: Oocyte, filed as antagonist
In short: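 Oocytes injected with 50 nL His-tagged hP2X7 cRNA (0.5 mg/mL), kept 1–2 days at 16–18 °C. Recorded in low divalent-cation solution (90 mM NaCl, 0.5 mM CaCl₂, 5 mM HEPES) at −70 mV. ATP 300 μM for 2 s after 3 min static compound incubation. Current normalized to control amplitude. Triplicates from three oocytes, two frogs.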

[3] = target: T1, P2X purinoceptor 7 (Homo sapiens); experiment: Antagonist activity at human P2X7 receptor expressed in HEK293 cells assessed as reduction in benzoyl-ATP-induced YO-PRO-1 dye uptake at 10 uM pre-incubated for 20 mins before YO-PRO-1 addition and measured after 25 mins by fluorescence plate reader analysis relative to control; conditions: filed as antagonist, time 45.0 min
In short: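 Stably transfected hP2X7-HEK293 cells, 48 h after seeding, in Mg²⁺-free Krebs-HEPES (0.2 mM CaCl₂, pH 7.4). Compound preincubation 20 min, then YO-PRO-1 2 μM, then BzATP 30 μM. Fluorescence at 485/520 nm read for 25 min. Each well normalized to Fmax (0.5% Triton X-100) and Fmin (2 M MnCl₂): F = (Fx − F0)/(Fmax − Fmin). Triplicates from three cultures. IC50 is the concentration halving BzATP-induced uptake.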

[4] = target: T3, P2X purinoceptor 4 (Rattus norvegicus) (UniProt P51577); experiment: Antagonist activity at rat P2X4 receptor expressed in Xenopus laevis oocytes assessed as reduction in ATP-induced channel currents at 100 uM by TEVC electrophysiology assay relative to control; conditions: Oocyte
T3 sequence (whole entry): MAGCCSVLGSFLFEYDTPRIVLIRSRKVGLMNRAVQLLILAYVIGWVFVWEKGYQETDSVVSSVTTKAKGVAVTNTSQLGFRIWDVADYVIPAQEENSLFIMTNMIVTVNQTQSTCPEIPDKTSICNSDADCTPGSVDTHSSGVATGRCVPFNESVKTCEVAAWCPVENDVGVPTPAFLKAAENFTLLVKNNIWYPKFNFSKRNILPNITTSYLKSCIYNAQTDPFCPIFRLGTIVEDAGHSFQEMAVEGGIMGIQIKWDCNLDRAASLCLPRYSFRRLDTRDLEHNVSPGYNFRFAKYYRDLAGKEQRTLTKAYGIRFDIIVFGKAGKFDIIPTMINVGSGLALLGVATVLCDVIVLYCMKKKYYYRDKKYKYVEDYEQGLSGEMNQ
In short: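 Two-electrode voltage clamp at −70 mV in low divalent-cation solution, oocytes incubated 1–2 days at 16–18 °C after 50 nL cRNA injection: rP2X1 and rP2X4 at 0.5 mg/mL, rP2X2 0.1 mg/mL, rP2X7 25 μg/mL. ATP 10 μM for rP2X1 and rP2X2, 30 μM for rP2X4 and rP2X7. Compound applied 3 min without perfusion. Currents normalized to control; three oocytes from two frogs.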

O=C(Cn1cnc2c(Cl)ncnc21)c1ccc(Cl)cc1Cl
inhibition [1]: Dose-dependent effect | IC50 (P2X purinoceptor 7): 13.7 µM | inhibition [2]: 47% | inhibition [3]: 63% | inhibition [4]: inactive
